Data taken from BindingDB's records for doi:10.1021/np5000704 (University of North Carolina At Greensboro, 2014).
Positions of bridges follow the written chain, without caps; N, C: chain ends. Residues, ends and D or L forms follow the SMILES beside them.

The compounds below were run against T1, Accessory gene regulator protein A (Staphylococcus aureus, UniProt P0A0I7) (assay: Inhibition of AGR quorum sensing system in methicillin-resistant Staphylococcus aureus AH2759 incubated for 15 hrs by P3-LUX reporter gene assay).
T1 sequence (P0A0I7 whole entry): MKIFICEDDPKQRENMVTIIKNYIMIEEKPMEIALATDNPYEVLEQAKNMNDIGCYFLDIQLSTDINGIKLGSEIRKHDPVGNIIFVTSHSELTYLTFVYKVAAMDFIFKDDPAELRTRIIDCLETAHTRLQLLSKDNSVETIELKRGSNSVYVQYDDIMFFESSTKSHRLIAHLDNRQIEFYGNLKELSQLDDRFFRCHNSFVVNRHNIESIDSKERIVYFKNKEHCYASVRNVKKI
Outline: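 S. aureus AH2759 (USA300 LAC, plasmid agr P3-luxABCDE) grown overnight in TSB with chloramphenicol 10 μg/mL, then diluted to a final 1:500. Compounds were added at 0.1–1000 μM final with 1% DMSO. Incubated at 37 °C with 250 rpm shaking. OD600 and luminescence were read hourly from 15 h. IC50 came from a weighted four-parameter logistic fit of OD-normalized luminescence; growth-delayed wells were excluded. AIP-2 (2–500 nM) was the control.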
For `O=C1c2cc(O)cc(O)c2C(=O)c2c(O)cc(CO)cc21`, the IC50 was 8.1 µM. `CC(C)C[C@@H]1NC(=O)[C@H](CO)NC(=O)[C@H](CO)NC(=O)[C@@H](NC(=O)[C@H](C)NC(=O)[C@H](CC(N)=O)NC(=O)[C@@H](NC(=O)CN)C(C)C)CSC(=O)[C@H](Cc2ccccc2)NC1=O` (H-GVNACSSLF; thioester 5-C) was tested, and the IC50 was 0.012 µM. Work on `CC(=O)C(O)c1cc(O)c2c(c1)C(=O)c1cc(O)cc(O)c1C2=O` (stereo not given) yielded an IC50 of 30.1 µM. Compound `Cc1cc(O)c2c(c1)C(=O)c1cc(O)cc(O)c1C2=O` [1,3,8-trihydroxy-6-methylanthra-9,10-quinone] has an IC50 of 17.1 µM. `O=C(O)c1cc(O)c2c(c1)C(=O)c1cc(O)c(O)c(O)c1C2=O` gave an IC50 of 120 µM. In the case of `C[C@@H](O)[C@@H](O)c1cc(O)c2c(c1)C(=O)c1cc(O)cc(O)c1C2=O`, the IC50 is reported as 26.5 µM. `O=C(O)c1cc(O)c2c(c1)C(=O)c1cc(O)cc(O)c1C2=O` [MLS000876948] was tested, and the IC50 was 30.6 µM. For `O=C(O)c1cc(O)c2c(c1)C(=O)c1cc(O)c(Cl)c(O)c1C2=O` [6-chloro-4,5,7-trihydroxy-9,10-dioxo-9,10-dihydroanthracene-2-carboxylic acid], the IC50 was 37.8 µM. With `C[C@H](O)Cc1cc(O)c2c(c1)C(=O)c1cc(O)cc(O)c1C2=O` the IC50 was 8.9 µM. In the case of `CC(=O)Cc1cc(O)c2c(c1)C(=O)c1cc(O)cc(O)c1C2=O`, the IC50 is reported as 19.8 µM.
